Data as given in ChEMBL document CHEMBL1123098, “Activity of platinum(II) intercalating agents against murine leukemia L1210” (J Med Chem, 1985).

How the values were obtained:
L1210 [1] = test: Growth inhibition of L1210 murine leukemia cells determined in culture; format: functional, cell-based, Mus musculus
How it was run: (§1)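 L1210 cells were grown in Minimum Essential Medium with 15% fetal calf serum, 2 mM glutamine and gentamycin, at 37 °C without agitation under 5% O2-10% CO2. Drug was diluted in sterile water and added to 5 × 10^4 cells/mL, with water-only controls. Exposure was continuous for 48 h, or in some cases a 2-h pulse followed by 48-h incubation. Cells were Coulter-counted and growth as % of control was plotted against concentration. IC50 is the mean of at least two determinations.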

L1210 [2] = test: Growth inhibition of L1210 leukemia was determined in culture; format: functional, cell-based, Mus musculus; how it was run: as §1

Row | Substance | IC50 (L1210 [1]) | IC50 (L1210 [2])
1 | (1,3-Diamine-2-hydroxypropane) ([2,2']Bipyridinyl)platinum (II) dichloride | 43 µM | –
2 | (1,3-Diaminepropane) ([2,2']Bipyridinyl)platinum (II) dichloride Pentahydrate | 9 µM | –
3 | (1,3-Diamino-2-hydroxypropane)(3,4,7,8-tetramethyl-1,10-phenanthroline)platinum (II) dichloride Dihydrate | 5 µM | –
4 | (1,3-Diaminopropane)(1,10-phenanthroline)-platinum (II) dichloride Dihydrate | 14 µM | –
5 | (1,3-Diaminopropane)(1,10-phenanthroline)-platinum (II) dichloride Monohydrate | 1 µM | –
6 | (1,4-Diaminebutane) ([2,2']Bipyridinyl)platinum (II) dichloride | > 500 µM | –
7 | (1,4-Diamino-butane)(3,4,7,8-tetramethyl-1,10-phenanthroline)platinum (II) dichloride | 50 µM | –
8 | (1,4-Diaminobutane)(1,10-phenanthroline)-platinum (II) dichloride Monohydrate | 110 µM | –
9 | (1-Thionaphthalato) (2,2':6',2''-terpyridine)platinum (II) dichloride Dihydrate | 5 µM | –
10 | (2,2':6',2''-terpyridine)platinum (II) dichloride Trihydrate | 450 µM | –
11 | (2-methyloxyThiophenolato)(2,2':6',2''-terpyridine)platinum (II) Chloride Trihydrate | 10 µM | –
12 | (4-AmmonioThiophenolato)(2,2':6',2''-terpyridine)platinum (II) dichloride Dihydrate | 32 µM | –
13 | (4-BromoThiophenolato)(2,2':6',2''-terpyridine)platinum (II) Chloride Dihydrate | 9 µM | –
14 | (4-ChloroThiophenolato)(2,2':6',2''-terpyridine)platinum (II)DiChloro Trihydrate | 9 µM | –
15 | (4-methylThiophenolato)(2,2':6',2''-terpyridine)platinum (II) Chloride Dihydrate | 12 µM | –
16 | (4-methyloxyThiophenolato)(2,2':6',2''-terpyridine)platinum (II) Chloride Trihydrate | 9 µM | –
17 | (Ethylenediamine)3,4,7,8-tetramethyl-1,10-phenanthroline)platinum (II) dichloride Dihydrate Dihydrate | 0.7 µM | –
18 | (Ethylenediamine) ([2,2']Bipyridinyl)platinum (II) dichloride Dihydrate | 33 µM | –
19 | (Ethylenediamine)(1,10-phenanthroline)-platinum (II) dichloride Dihydrate | 2 µM | –
20 | (Thiophenolato)(2,2':6',2''-terpyridine)platinum (II) Chloride Monohydrate | – | 6 µM
21 | DICHLORODIPHENYLPLATINUM TRIHYDRATE | 23 µM | –
